Reference: ChEMBL document CHEMBL2093137, “WHO-TDR NTD Screening”
In brackets after ≈: the same amount, converted by molar mass.

What was measured:
[1] = system: Trypanosoma cruzi; assay: WHO-TDR: Chagas disease; assay type: functional, organism-based, Homo sapiens; conditions: MRC5
How it was run: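 Intracellular amastigotes of the Trypanosoma cruzi Tulahuen CL2 beta-galactosidase strain, grown in MRC-5SV2 human lung fibroblast host cells, were tested in a whole-organism screen. The compounds came from a 10,000-member diverse Life Chemicals library that had been filtered for drug-likeness and reactive groups. Previously published standard procedures were followed, with a reference drug as positive control, and potency is reported as IC50.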

[2] = system: Plasmodium falciparum K1; assay: WHO-TDR: Malaria; assay type: functional, organism-based, Homo sapiens; conditions: Erythrocyte
How it was run: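 This whole-organism screen covered 10,000 drug-likeness-filtered and reactive-group-filtered compounds from Life Chemicals. The target was the Plasmodium falciparum K1 strain in human red blood cells, and the readout was antiplasmodial IC50.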

[3] = system: Trypanosoma brucei brucei; assay: WHO-TDR: Human African Trypanosomiasis (HAT); assay type: functional, organism-based; conditions: Squib-427
How it was run: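 Screening used a 10,000-compound diverse library supplied by Life Chemicals and filtered for drug-likeness and reactive groups. Whole bloodstream-form parasites of Trypanosoma brucei Squib 427 strain were assayed according to previously published standard procedures, with reference drugs as positive controls. The reported measure is IC50, reflecting antiparasitic potency.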

[4] = system: Schistosoma mansoni; assay: WHO-TDR: Schistosomiasis; assay type: functional; design: concentration or dose not given beside the values
How it was run: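 Whole-organism screen of a 10,000-compound diverse library from Life Chemicals, filtered for drug-likeness and reactive groups, against larval and/or adult worms of Schistosoma mansoni Puerto Rican strain. The assay followed previously published standard procedures, with a reference drug as positive control. Activity is reported as percent inhibition and as IC50.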

[5] = WHO-TDR: Cytotoxicity; assay type: toxicity, cell-based; conditions: human, MRC5 cells
[6] = system: Onchocerca ochengi; assay: WHO-TDR: Onchocerciasis; assay type: functional; design: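 at 12.5 µM on microfilariae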
How it was run: (§1)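 Whole-organism screen of a 10,000-compound diverse library from Life Chemicals, filtered for drug-likeness and reactive groups, against microfilariae of Onchocerca ochengi or Onchocerca lienalis, used as animal-pathogen stand-ins for the human parasite. The assay followed previously published standard procedures, with reference drugs as positive controls. Activity is reported as percent inhibition and as IC50.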

[7] = system: Leishmania infantum; assay: WHO-TDR: Leishmaniasis; assay type: functional, organism-based, Mus musculus; conditions: Macrophage
How it was run: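 The screened collection came from Life Chemicals: 10,000 diverse compounds selected after filtering for drug-likeness and reactive groups. Each was tested in a whole-organism assay against Leishmania infantum MHOM/MA(BE)/67 amastigotes inside murine peritoneal macrophages, using previously published standard procedures and a reference drug as positive control. Results are IC50 values for antiparasitic potency.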

[8] = system: Brugia malayi; assay: WHO-TDR: Lymphatic Filariasis; assay type: functional; design: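 tested at 10 µM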
How it was run: as §1, with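 “Brugia malayi microfilariae.” for “microfilariae of Onchocerca ochengi or Onchocerca lienalis, used as animal-pathogen stand-ins for the human parasite.”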

Row | SMILES | IC50 [1] [µg/mL] | IC50 [2] [µg/mL] | IC50 [3] [µg/mL] | % Inhibition [4] [%] | IC50 [5] [µg/mL] | % Inhibition [6] [%] | IC50 [7] [µg/mL] | % Inhibition [8] [%]
1 | Cc1ccc(S(=O)(=O)N2CCN(c3ccc(Nc4cccnc4)nn3)CC2)c(C)c1 | 3.91 (≈ 9.21 µM) | 0.716 (≈ 1.69 µM) | > 12.7 | 0 | 0.804 (≈ 1.89 µM) | 100 | > 12.7 | 0
2 | CCCCC1CCC(C(=O)NCCn2nc(-c3ccncc3)ccc2=O)CC1 (stereo not drawn) | 6.12 (≈ 16 µM) | > 11.5 | > 11.5 | 0 | 11 (≈ 28.7 µM) | 0 | 0.371 (≈ 0.97 µM) | 0
3 | Cc1csc(NC(=O)CSc2nc(-c3ccccc3)c(N)s2)n1 | 7.18 (≈ 19.8 µM) | > 10.9 | > 10.9 | 0 | > 10.9 | 50 | 0.352 (≈ 0.971 µM) | 33.33
4 | COc1ccc2nc(-c3ccc(F)c(NC(=O)Cc4ccccc4)c3)cn2n1 | > 11.3 | > 11.3 | > 11.3 | 25 | > 11.3 | 0 | 0.366 (≈ 0.972 µM) | 0
5 | Cc1n[nH]c(C)c1CCc1nc(-c2ccc(Cl)cc2)no1 | 1.8 (≈ 5.96 µM) | 1.14 (≈ 3.78 µM) | 2.13 (≈ 7.03 µM) | 0 | > 9.08 | 100 | > 9.08 | 0
6 | CCn1nc(C)cc1C(=O)N1CCN(c2nc3c(C)ccc(C)c3s2)CC1 | > 11.5 | > 11.5 | > 11.5 | 16.7 | > 11.5 | 100 | > 11.5 | 0
7 | O=C(C1CCN(S(=O)(=O)c2cccs2)CC1)N(Cc1cccnc1)c1nc2c(F)cc(F)cc2s1 | 0.535 (≈ 1 µM) | > 16 | > 16 | 0 | > 10.9 | 0 | > 16 | 25
8 | O=C(Nc1nnc(-c2ccc(Br)s2)o1)c1ccno1 | > 10.2 | > 10.2 | > 10.2 | 16.7 | > 10.2 | 0 | 0.331 (≈ 0.97 µM) | 0
9 | CCc1ccc2nc(N(CCCn3ccnc3)C(=O)/C=C/c3cccs3)sc2c1 | 0.399 (≈ 0.944 µM) | 0.163 (≈ 0.386 µM) | 1 (≈ 2.37 µM) | 0 | 3.5 (≈ 8.28 µM) | 100 | 4.46 (≈ 10.5 µM) | 0
10 | CC(C)(C)n1ncc2c(=O)n(CCC(=O)Nc3ccc4c(c3)OCO4)cnc21 | > 11.5 | > 11.5 | > 11.5 | 100 | > 11.5 | 0 | > 11.5 | 20
11 | Cc1cc(C(=O)Nc2nnc(-c3ccc(Br)s3)o2)nn1C | > 11 | > 11 | > 11 | 8.3 | 3.2 (≈ 8.68 µM) | 100 | > 11 | 0
12 | Cc1ccc(-c2ccc(=O)n(CCCNS(=O)(=O)c3ccc(Cl)s3)n2)cc1 | > 12.7 | > 12.7 | > 12.7 | 0 | 5.29 (≈ 12.5 µM) | 100 | > 12.7 | 0
13 | O=C(CSc1ccc(F)cc1)N(CCCn1ccnc1)c1nc2c(F)cccc2s1 | 5.11 (≈ 11.5 µM) | 2.13 (≈ 4.8 µM) | 4.62 (≈ 10.4 µM) | 0 | > 14.4 | 100 | > 14.4 | 0
14 | Cc1ccc(NC(=O)N2CCN(c3ccc(Nc4cccnc4)nn3)CC2)cc1C | > 12.1 | > 12.1 | > 12.1 | 0 | > 12.1 | 100 | > 12.1 | 0
15 | CC1(C)Cc2cccc(OCCCS(=O)(=O)NCc3cccs3)c2O1 | > 11.4 | > 11.4 | > 11.4 | 0 | > 11.4 | 100 | > 11.4 | 20
16 | Cn1ccnc1N1CCN(CC(=O)Nc2ccc(OC(F)(F)F)cc2)CC1 | > 11.5 | > 11.5 | 5.13 (≈ 13.4 µM) | 0 | > 11.5 | 50 | 0.372 (≈ 0.97 µM) | 0
17 | O=C(Nc1nnc(-c2ccc(Br)s2)o1)C1CCCN1S(=O)(=O)c1cccs1 (stereo not drawn) | > 14.7 | > 14.7 | 6.68 (≈ 13.6 µM) | 8.3 | > 14.7 | 0 | 0.475 (≈ 0.971 µM) | 0
18 | CCC(=O)Nc1ccc(S(=O)(=O)NCCc2ccc(N3CCCC3)cc2)c(C)c1 | 5.06 (≈ 12.2 µM) | > 12.5 | 6.95 (≈ 16.7 µM) | 0 | > 12.5 | 100 | > 12.5 | 0
19 | CC(C)(C)C(=O)N1CCc2ccc(NC(=O)Cc3cccs3)cc21 | 4.11 (≈ 12 µM) | > 10.3 | > 10.3 | 0 | > 10.3 | 50 | 0.333 (≈ 0.972 µM) | 0
20 | CCn1ccc(C(=O)Nc2ccc(C)cc2C(=O)c2ccccc2)n1 | > 10 | > 10 | > 10 | 0 | > 10 | 100 | > 10 | 0
21 | O=C(Cc1csc(NC(=O)c2ccc[nH]c2=O)n1)Nc1ccc2c(c1)OCCO2 | > 12.4 | > 12.4 | > 12.4 | 100 | > 12.4 | 0 | > 12.4 | 20
22 | O=c1ccc(-c2ccncc2)nn1CCNS(=O)(=O)c1ccc2c(c1)CCCC2 | > 12.3 | > 12.3 | > 12.3 | 0 | > 12.3 | 100 | > 12.3 | 0
23 | O=C(c1ccccc1)N1CCN(c2ccc(Nc3ccccn3)nn2)CC1 | > 10.8 | > 10.8 | > 10.8 | 0 | > 10.8 | 0 | 0.35 (≈ 0.971 µM) | 0
24 | CCOc1ccc(-c2ccc(=O)n(CCCC(=O)Nc3ccccc3SC)n2)cc1 | 8.92 (≈ 21.1 µM) | > 12.7 | > 12.7 | 0 | > 12.7 | 100 | > 12.7 | 0
25 | Cc1ccc(S(=O)(=O)NCCNc2ccc(Nc3cccc(C)n3)nn2)c(C)c1 | 3.96 (≈ 9.61 µM) | > 12.4 | 4.01 (≈ 9.71 µM) | 0 | > 12.4 | 100 | 8.43 (≈ 20.4 µM) | 0
26 | CCn1ccnc1N1CCN(C(=O)c2cccc(OC)c2OC)CC1 | > 11.4 | > 11.4 | > 11.4 | 8.3 | > 11.4 | 0 | 0.37 (≈ 1.07 µM) | 0
